Assay results published in ChEMBL document CHEMBL1122233, “Antihypertensive 9-substituted 1-oxa-4,9-diazaspiro[5.5]undecan-3-ones” (J Med Chem, 1983).

Assays:
[1] = test system: Rattus norvegicus; assay: Percentage fall in systolic blood pressure after 2 hours at 50 mg/kg given perorally.; type: functional, Artery; conditions: route oral
Outline: (§1)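 Male Okamoto-Aoki spontaneously hypertensive rats, trained, in groups of four matched for mean systolic pressure; five treated groups and one vehicle control run concurrently. Oral dosing in water (solution or suspension, 0.1 mL/10 g) on two consecutive mornings. On day 2, rats were restrained at 30.0 ± 1.0 °C and tail-cuff systolic pressure recorded at 1–4 h; percent fall versus control, 1-tail t test, p ≤ 0.05.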

[2] = test system: Rattus norvegicus; assay: (§2) Percentage fall in systolic blood pressure after 1 hr at 50 mg/kg given perorally; type: functional, organism-based; set-up: dose 50 mg/kg; conditions: Artery; outline: as §1
[3] = test system: Rattus norvegicus; assay: (§3) Percentage fall in systolic blood pressure after 3 hours at 50 mg/kg given perorally; type: functional, organism-based; set-up: dose 50 mg/kg; conditions: Artery
Outline: (§4)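 Male Okamoto-Aoki SHR, four per group, with a concurrent vehicle control group. Oral dosing in water (0.1 mL/10 g) on two consecutive mornings. After the day-2 dose, rats were restrained in a 30 °C chamber. Tail-cuff systolic pressure was taken at 1-4 h from four traces per rat. Result is % decrease versus control mean, by 1-tailed t test, p ≤ 0.05.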

[4] = test system: Rattus norvegicus; assay: (§5) Percentage fall in systolic blood pressure after 4 hours at 50 mg/kg given perorally; type: functional, organism-based; set-up: dose 50 mg/kg; conditions: Artery; outline: as §4
[5] = test system: Rattus norvegicus; assay: (§6) Percentage fall in systolic blood pressure after 2 hours at 50 mg/kg given perorally; type: functional, Artery; conditions: route oral; outline: as §4
[6] = molecular target: T1, Adrenergic receptor alpha-2 (Rattus norvegicus, UniProt P22086+P19328+P22909); assay: Affinity for alpha-2 adrenergic receptor of rat cerebral cortex was determined by ligand binding using [3H]yohimbine.; type: tissue-based
T1 sequence (P22086 whole entry): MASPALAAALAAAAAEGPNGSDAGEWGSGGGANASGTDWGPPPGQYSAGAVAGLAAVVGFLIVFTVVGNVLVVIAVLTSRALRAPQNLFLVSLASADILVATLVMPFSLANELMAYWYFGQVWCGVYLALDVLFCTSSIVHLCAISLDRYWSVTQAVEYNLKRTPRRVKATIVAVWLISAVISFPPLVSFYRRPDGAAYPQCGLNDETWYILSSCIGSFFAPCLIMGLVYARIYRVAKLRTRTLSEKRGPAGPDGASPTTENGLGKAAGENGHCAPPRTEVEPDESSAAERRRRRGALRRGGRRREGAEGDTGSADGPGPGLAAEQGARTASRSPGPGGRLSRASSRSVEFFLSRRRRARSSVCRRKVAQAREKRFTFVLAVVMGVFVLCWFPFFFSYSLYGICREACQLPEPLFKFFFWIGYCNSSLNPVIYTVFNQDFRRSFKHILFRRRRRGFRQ
T1 sequence (P19328 whole entry): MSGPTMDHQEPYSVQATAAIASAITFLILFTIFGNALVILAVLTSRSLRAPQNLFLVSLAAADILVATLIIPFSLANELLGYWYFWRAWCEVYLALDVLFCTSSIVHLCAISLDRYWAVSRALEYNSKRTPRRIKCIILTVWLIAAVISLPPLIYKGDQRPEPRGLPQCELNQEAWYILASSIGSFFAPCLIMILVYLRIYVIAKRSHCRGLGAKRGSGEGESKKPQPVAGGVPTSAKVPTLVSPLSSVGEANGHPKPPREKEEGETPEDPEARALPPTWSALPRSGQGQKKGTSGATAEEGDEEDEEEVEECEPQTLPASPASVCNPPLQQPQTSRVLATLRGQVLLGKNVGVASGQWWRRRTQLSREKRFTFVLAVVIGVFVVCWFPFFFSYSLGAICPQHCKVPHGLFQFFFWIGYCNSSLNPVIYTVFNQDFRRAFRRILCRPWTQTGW
T1 sequence (P22909 whole entry): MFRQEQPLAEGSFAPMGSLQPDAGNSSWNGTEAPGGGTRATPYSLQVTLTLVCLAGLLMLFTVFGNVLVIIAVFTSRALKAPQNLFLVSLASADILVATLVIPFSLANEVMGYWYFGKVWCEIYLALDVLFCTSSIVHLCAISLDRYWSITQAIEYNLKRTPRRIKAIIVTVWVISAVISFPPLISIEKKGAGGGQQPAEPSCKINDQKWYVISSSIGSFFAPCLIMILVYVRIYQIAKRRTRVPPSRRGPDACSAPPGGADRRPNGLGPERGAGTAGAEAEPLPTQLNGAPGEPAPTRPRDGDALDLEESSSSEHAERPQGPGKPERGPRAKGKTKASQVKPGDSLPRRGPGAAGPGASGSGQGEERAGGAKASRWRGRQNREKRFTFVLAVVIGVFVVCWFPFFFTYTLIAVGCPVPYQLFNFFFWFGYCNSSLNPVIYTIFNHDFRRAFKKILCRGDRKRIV
Outline: (§7)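 Washed rat cerebral cortex membranes (homogenised in 50 mM Tris-HCl pH 7.8, pelleted at 48000g, washed 3 times) at 2.5 mg/mL protein. […] Ice-cold buffer stop, then filtration. Nonspecific binding defined with 200 μmol norepinephrine. KI from IC50 by Cheng-Prusoff, given as negative log.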

[7] = test system: Rattus norvegicus; assay: Percentage fall in systolic blood pressure after 1 hr at 6.25 mg/kg given perorally; type: functional, Artery; conditions: route oral; outline: as §4
[8] = test system: Rattus norvegicus; assay: Percentage fall in systolic blood pressure after 4 hours at 12.5 mg/kg given perorally; type: functional, Artery; conditions: route oral; outline: as §4
[9] = test system: Rattus norvegicus; assay: Percentage fall in systolic blood pressure after 3 hours at 12.5 mg/kg given perorally; type: functional, Artery; conditions: route oral; outline: as §4
[10] = molecular target: T2, Adrenergic receptor alpha-1 (Rattus norvegicus, UniProt P15823+P23944+P43140); assay: Affinity for alpha-1 adrenoceptor of rat cerebral cortex was determined by ligand binding using [3H]prazosin.; type: tissue-based; outline: as §7
T2 sequence (P15823 whole entry): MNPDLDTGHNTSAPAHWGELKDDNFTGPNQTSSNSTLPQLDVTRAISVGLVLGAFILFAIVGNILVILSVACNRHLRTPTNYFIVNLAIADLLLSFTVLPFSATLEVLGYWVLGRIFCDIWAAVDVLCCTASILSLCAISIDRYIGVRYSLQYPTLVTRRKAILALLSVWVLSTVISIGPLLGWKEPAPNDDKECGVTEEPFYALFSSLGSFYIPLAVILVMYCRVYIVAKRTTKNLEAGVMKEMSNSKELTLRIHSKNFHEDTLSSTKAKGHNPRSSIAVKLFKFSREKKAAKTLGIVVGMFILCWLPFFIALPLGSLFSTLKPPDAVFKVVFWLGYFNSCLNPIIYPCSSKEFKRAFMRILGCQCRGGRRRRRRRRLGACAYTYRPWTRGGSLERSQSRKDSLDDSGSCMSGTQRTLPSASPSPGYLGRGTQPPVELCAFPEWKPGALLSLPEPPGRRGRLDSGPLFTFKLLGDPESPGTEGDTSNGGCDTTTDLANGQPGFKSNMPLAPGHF
T2 sequence (P23944 whole entry): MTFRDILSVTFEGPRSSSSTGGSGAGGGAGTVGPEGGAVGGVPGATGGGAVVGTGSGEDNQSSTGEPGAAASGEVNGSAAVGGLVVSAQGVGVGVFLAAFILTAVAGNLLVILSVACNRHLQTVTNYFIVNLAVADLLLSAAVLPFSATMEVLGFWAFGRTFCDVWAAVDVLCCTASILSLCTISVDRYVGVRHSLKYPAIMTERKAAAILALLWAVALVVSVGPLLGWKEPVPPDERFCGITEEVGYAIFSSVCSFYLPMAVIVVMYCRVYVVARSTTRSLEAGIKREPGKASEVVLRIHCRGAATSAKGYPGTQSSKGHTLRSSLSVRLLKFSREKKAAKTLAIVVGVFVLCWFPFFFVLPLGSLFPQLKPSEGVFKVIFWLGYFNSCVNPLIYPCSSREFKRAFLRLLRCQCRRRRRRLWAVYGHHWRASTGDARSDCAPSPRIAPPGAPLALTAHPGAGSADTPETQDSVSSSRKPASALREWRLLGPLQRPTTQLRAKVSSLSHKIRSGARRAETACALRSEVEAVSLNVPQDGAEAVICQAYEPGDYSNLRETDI
T2 sequence (P43140 whole entry): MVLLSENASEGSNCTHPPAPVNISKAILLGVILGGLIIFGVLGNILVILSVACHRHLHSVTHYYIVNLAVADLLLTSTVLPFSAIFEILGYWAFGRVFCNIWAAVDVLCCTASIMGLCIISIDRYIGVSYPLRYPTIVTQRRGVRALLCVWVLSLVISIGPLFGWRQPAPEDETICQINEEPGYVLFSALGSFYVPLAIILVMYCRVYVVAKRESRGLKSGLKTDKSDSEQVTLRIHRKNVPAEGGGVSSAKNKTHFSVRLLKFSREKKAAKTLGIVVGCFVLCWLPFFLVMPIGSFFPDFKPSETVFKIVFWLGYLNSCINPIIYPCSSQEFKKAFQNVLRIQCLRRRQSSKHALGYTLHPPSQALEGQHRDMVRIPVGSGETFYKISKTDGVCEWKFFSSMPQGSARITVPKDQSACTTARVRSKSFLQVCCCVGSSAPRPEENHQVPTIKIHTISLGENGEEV

[11] = test system: Rattus norvegicus; assay: Percentage fall in systolic blood pressure after 4 hours at 6.25 mg/kg given perorally; type: functional, Artery; conditions: route oral; outline: as §4
[12] = test system: Rattus norvegicus; assay: Percentage fall in systolic blood pressure after 2 hours at 12.5 mg/kg given perorally; type: functional, Artery; conditions: route oral; outline: as §4
[13] = test system: Rattus norvegicus; assay: Percentage fall in systolic blood pressure after 3 hours at 6.25 mg/kg given perorally; type: functional, Artery; conditions: route oral; outline: as §4
[14] = test system: Rattus norvegicus; assay: Percentage fall in systolic blood pressure after 2 hours at 6.25 mg/kg given perorally; type: functional, Artery; conditions: route oral; outline: as §4
[15] = test system: Rattus norvegicus; assay: as §3; type: functional, Artery; conditions: route oral; outline: as §4
[16] = test system: Rattus norvegicus; assay: Percentage fall in systolic blood pressure after 1 hr at 12.5 mg/kg given perorally; type: functional, Artery; conditions: route oral; outline: as §4
[17] = test system: Rattus norvegicus; assay: as §5; type: functional, Artery; conditions: route oral; outline: as §4
[18] = test system: Rattus norvegicus; assay: as §2; type: functional, Artery; conditions: route oral; outline: as §4
[19] = test system: Rattus norvegicus; assay: as §6; type: functional, organism-based; set-up: dose 50 mg/kg; conditions: Artery; outline: as §1
[20] = test system: Rattus norvegicus; assay: as §5; type: functional, organism-based; set-up: dose 50 mg/kg; conditions: Artery; outline: as §1; remark: listed apart in the source
[21] = test system: Rattus norvegicus; assay: as §3; type: functional, organism-based; set-up: dose 50 mg/kg; conditions: Artery; outline: as §1; remark: listed apart in the source

O=C1COC2(CCN(CC(O)COc3ccccc3)CC2)CN1 (configuration not stated)
Decrease in SBP [1]: 18% | Decrease in SBP [2]: Not significant | Decrease in SBP [3]: Not significant | Decrease in SBP [4]: Not significant

O=C1COC2(CCN(CCc3c[nH]c4ccccc34)CC2)CN1
Decrease in SBP [5]: 48% | -Log Ki [6]: 6.2 | Decrease in SBP [7]: 28% | Decrease in SBP [8]: 26% | Decrease in SBP [9]: 29% | -Log Ki [10]: 7.41 | Decrease in SBP [11]: 19% | Decrease in SBP [12]: 41% | Decrease in SBP [13]: 20% | Decrease in SBP [14]: 30% | Decrease in SBP [15]: 48% | Decrease in SBP [16]: 39% | Decrease in SBP [17]: 41% | Decrease in SBP [18]: 53%

O=C1COC2(CCN(CC(O)C3COc4ccccc4O3)CC2)C(c2ccccc2)N1 (configuration not stated)
Decrease in SBP [19]: Not significant | Decrease in SBP [2]: Not significant | Decrease in SBP [20]: Not significant | Decrease in SBP [21]: Not significant
